The record followed here is ChEMBL document CHEMBL2057149 (J Med Chem, 2012).

Calls of active or inactive are those of the source. No cut-off for these calls is given here. Where only a bound is given, the exact number is not on record here.

The target of data set [1] is Fibroblast growth factor 2 (Homo sapiens, UniProt P09038). As to the kind of experiment: Binding affinity to FGF-2 by surface plasmon resonance assay. In outline:
(§1)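 Solution-affinity SPR on heparin-coated CM4 chips. FGF-1 measured in HBS-EP (10 mM HEPES pH 7.4, 150 mM NaCl, 3.0 mM EDTA, 0.005% polysorbate 20); FGF-2 measured in HBS-EP with 300 mM NaCl. Kd is the average of at least duplicate measurements ± SD.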
On the technique in general: Surface plasmon resonance follows binding to a sensor surface in real time, without labels.

Data set [2] addresses Fibroblast growth factor 1 (Homo sapiens, UniProt P05230). As to the kind of experiment: Binding affinity to FGF-1 by surface plasmon resonance assay. In outline:
as §1

Data set [3] deals with HMVEC. As to the kind of experiment: Antiangiogenic activity in VEGF-stimulated HMVEC cells after 72 hrs by CellTiter assay. Particulars: Homo sapiens. The format is functional, cell-based.
Data set [4] deals with HMVEC. As to the kind of experiment: Antiangiogenic activity in FGF2-stimulated HMVEC cells after 72 hrs by CellTiter assay. Particulars: Homo sapiens. The format is functional, cell-based.
Data set [5] deals with Plasma. Briefly: Anticoagulant activity in pooled human plasma assessed as prolongation of the recalcification time at 0.1 mg/ml by Heptest assay. It counts as ADME, cell-free. In outline:
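Heptest clotting time in pooled normal human plasma; normal range 13–20 s. Values are the mean of two determinations.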

The target of data set [6] is T1, Heparanase (Homo sapiens, UniProt Q9Y251).
T1 sequence (Q9Y251 whole entry): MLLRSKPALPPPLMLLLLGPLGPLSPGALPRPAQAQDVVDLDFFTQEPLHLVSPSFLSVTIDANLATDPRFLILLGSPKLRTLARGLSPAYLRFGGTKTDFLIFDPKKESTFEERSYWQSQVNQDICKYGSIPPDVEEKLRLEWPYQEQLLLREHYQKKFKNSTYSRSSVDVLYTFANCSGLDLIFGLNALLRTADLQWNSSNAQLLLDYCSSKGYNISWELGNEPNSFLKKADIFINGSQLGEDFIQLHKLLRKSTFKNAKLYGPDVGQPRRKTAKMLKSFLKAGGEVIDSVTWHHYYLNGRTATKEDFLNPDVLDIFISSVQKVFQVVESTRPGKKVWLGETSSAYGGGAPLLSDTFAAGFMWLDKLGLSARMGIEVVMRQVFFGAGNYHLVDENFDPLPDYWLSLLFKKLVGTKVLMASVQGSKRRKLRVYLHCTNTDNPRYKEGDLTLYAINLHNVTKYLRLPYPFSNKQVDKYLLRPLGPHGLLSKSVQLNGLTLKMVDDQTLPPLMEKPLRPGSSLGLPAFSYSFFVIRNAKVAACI
Briefly: Inhibition of human recombinant heparanase after 2 to 24 hrs by WST1 dye based fondaparinux assay. On the technique in general: Tetrazolium dyes change colour on reduction, which living cells bring about.

The target of data set [7] is Vascular endothelial growth factor A (Homo sapiens) (UniProt P15692). As to the kind of experiment: Binding affinity to VEGF by surface plasmon resonance assay.
For data set [8], the system named is HUVEC. Briefly: Antiangiogenic activity in VEGF-stimulated HUVEC cells after 72 hrs by CellTiter assay. The format is functional, cell-based. To be noted: Homo sapiens.
For data set [9], the system named is HUVEC. Briefly: Antiangiogenic activity in FGF2-stimulated HUVEC cells after 72 hrs by CellTiter assay. The format is functional, cell-based. To be noted: Homo sapiens.
Data set [10] relates to Plasma. Briefly: Anticoagulant activity in pooled human plasma assessed as activated partial thromboplastin time at 0.1 mg/ml. The format is ADME, cell-free. In outline: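 APTT of pooled normal human plasma measured with compound at 0–100 μg/mL in PBS on a ball coagulameter, using unfractionated heparin as the reference. Normal range 26–36 s; coefficient of variation 2% at 36 s and 5–7% at 90 s or above. Values are the mean of two determinations.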

Data set [11] deals with HMVEC. Briefly: Antiangiogenic activity in FGF1-stimulated HMVEC cells after 72 hrs by CellTiter assay. The format is functional, cell-based. Particulars: Homo sapiens.
Data set [12] has as its system HUVEC. As to the kind of experiment: Antiangiogenic activity in FGF1-stimulated HUVEC cells after 72 hrs by CellTiter assay. Particulars: Homo sapiens. It counts as functional, cell-based.

Fibroblast growth factor 2, sequence (P09038 143-288 limits assumed): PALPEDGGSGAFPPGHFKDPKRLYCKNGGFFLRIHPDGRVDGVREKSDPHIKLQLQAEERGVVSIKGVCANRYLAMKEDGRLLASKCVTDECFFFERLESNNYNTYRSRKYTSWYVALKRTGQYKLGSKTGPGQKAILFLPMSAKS
Fibroblast growth factor 1, sequence (P05230 whole entry): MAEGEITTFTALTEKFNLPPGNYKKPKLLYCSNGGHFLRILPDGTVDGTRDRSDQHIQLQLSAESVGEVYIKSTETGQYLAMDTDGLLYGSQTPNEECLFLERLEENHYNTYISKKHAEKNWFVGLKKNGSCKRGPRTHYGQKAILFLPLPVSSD

Take `CC(C)CCC[C@@H](C)[C@H]1CC[C@H]2[C@@H]3CC[C@H]4C[C@@H](O[C@H]5O[C@H](COS(=O)(=O)[O-])[C@@H](OS(=O)(=O)[O-])[C@H](OS(=O)(=O)[O-])[C@@H]5O[C@H]5O[C@H](COS(=O)(=O)[O-])[C@@H](OS(=O)(=O)[O-])[C@H](O[C@H]6O[C@H](COS(=O)(=O)[O-])[C@@H](OS(=O)(=O)[O-])[C@H](OS(=O)(=O)[O-])[C@@H]6OS(=O)(=O)[O-])[C@@H]5OS(=O)(=O)[O-])CC[C@]4(C)[C@H]3CC[C@]12C.[Na+].[Na+].[Na+].[Na+].[Na+].[Na+].[Na+].[Na+].[Na+].[Na+]`: the figures for the dissociation constant Kd in [1], in data set [2] and in data set [7] were 631 nM, 18.5 nM and 319 nM, respectively. The outcome in [3], in data set [4] and in data set [11] was Active. Moreover, in data set [5], the Time worked out at 27.3 s. In addition, in data set [6], the Ki came out at 6.4 nM. Besides, the IC50 in data set [8] was 1000 nM; in data set [9], 2270 nM; in data set [12], 4400 nM. Also, the APTT in [10] is given as 50.7 s.

Consider `CC(C)CCC[C@@H](C)[C@H]1CC[C@H]2[C@@H]3CC[C@H]4C[C@@H](OCc5cn(CCCO[C@H]6O[C@H](COS(=O)(=O)[O-])[C@@H](OS(=O)(=O)[O-])[C@H](O[C@H]7O[C@H](COS(=O)(=O)[O-])[C@@H](OS(=O)(=O)[O-])[C@H](O[C@H]8O[C@H](COS(=O)(=O)[O-])[C@@H](OS(=O)(=O)[O-])[C@H](OS(=O)(=O)[O-])[C@@H]8OS(=O)(=O)[O-])[C@@H]7OS(=O)(=O)[O-])[C@@H]6OS(=O)(=O)[O-])nn5)CC[C@]4(C)[C@H]3CC[C@]12C.[Na+].[Na+].[Na+].[Na+].[Na+].[Na+].[Na+].[Na+].[Na+].[Na+]`, for which the Kd in data set [1] was found to be 474 nM; in data set [2], 14.3 nM; in data set [7] it was 260 nM. In addition, the result in data set [3], in [4] and in [11] was Active. Moreover, the Time in [5] is listed as 26.4 s. Also, in data set [6], the Ki stood at 8.4 nM. Besides, the IC50 came out at 1400 nM in data set [8], 1200 nM in [9] and 2610 nM in [12]. Also, the APTT in [10] is listed as 71.4 s.

As for `CCCCCCCCCCCCCCCCCC(=O)NCCCO[C@@H]1O[C@H](COS(=O)(=O)[O-])[C@@H](O[C@H]2O[C@H](COS(=O)(=O)[O-])[C@@H](O[C@H]3O[C@H](COS(=O)(=O)[O-])[C@@H](OS(=O)(=O)[O-])[C@H](OS(=O)(=O)[O-])[C@H]3OS(=O)(=O)[O-])[C@H](OS(=O)(=O)[O-])[C@H]2OS(=O)(=O)[O-])[C@H](OS(=O)(=O)[O-])[C@H]1OS(=O)(=O)[O-].[Na+].[Na+].[Na+].[Na+].[Na+].[Na+].[Na+].[Na+].[Na+].[Na+]`, the outcome in data set [3], in [4] and in data set [11] was Active. The Time in [5] is given as 24.9 s. The compound further came in with a Kd in [7] of 380 nM. Besides, the APTT in [10] was 51.1 s.

Take `CC(C)CCC[C@@H](C)[C@H]1CC[C@H]2[C@@H]3CC[C@H]4C[C@@H](O[C@H]5O[C@H](COS(=O)(=O)[O-])[C@@H](OS(=O)(=O)[O-])[C@H](OS(=O)(=O)[O-])[C@@H]5OS(=O)(=O)[O-])CC[C@]4(C)[C@H]3CC[C@]12C.[Na+].[Na+].[Na+].[Na+]`: the Kd in data set [1] was greater than 3000 nM; in data set [7] it was 3000 nM. Moreover, the result in [3], in data set [4] and in data set [11] was Active. Besides, the Time in data set [5] is 23.9 s. Moreover, the figures for the IC50 in [8], in data set [9] and in data set [12] were 2240 nM, 2900 nM and 2200 nM, respectively. The APTT in data set [10] is 36.1 s.

In the case of `CC(C)CCC[C@@H](C)[C@H]1CC[C@H]2[C@@H]3CC[C@H]4C[C@@H](O[C@@H]5O[C@H](COS(=O)(=O)[O-])[C@@H](O[C@H]6O[C@H](COS(=O)(=O)[O-])[C@@H](OS(=O)(=O)[O-])[C@H](OS(=O)(=O)[O-])[C@H]6OS(=O)(=O)[O-])[C@H](OS(=O)(=O)[O-])[C@H]5OS(=O)(=O)[O-])CC[C@]4(C)[C@H]3CC[C@]12C.[Na+].[Na+].[Na+].[Na+].[Na+].[Na+].[Na+]`, the figures for the Kd in data set [1], in data set [2] and in [7] were 2200 nM, 560 nM and 1200 nM, respectively. Also, the outcome in data set [3], in data set [4] and in data set [11] was Active. Besides, the Time in data set [5] came out at 23.9 s. Besides, the IC50 in data set [8] is 5200 nM; in data set [9], greater than 10000 nM; in data set [12], 4000 nM. For the same compound, in data set [10], the APTT is given as 38.6 s.

For the compound `CC(C)CCC[C@@H](C)[C@H]1CC[C@H]2[C@@H]3CC[C@H]4C[C@@H](O[C@H]5O[C@H](COS(=O)(=O)[O-])[C@@H](OS(=O)(=O)[O-])[C@H](OS(=O)(=O)[O-])[C@@H]5O[C@H]5O[C@H](COS(=O)(=O)[O-])[C@@H](OS(=O)(=O)[O-])[C@H](OS(=O)(=O)[O-])[C@@H]5OS(=O)(=O)[O-])CC[C@]4(C)[C@H]3CC[C@]12C.[Na+].[Na+].[Na+].[Na+].[Na+].[Na+].[Na+]`, the result in [3], in data set [4] and in [11] was Active. Also, in [5], the Time turned out to be 25.5 s. This compound yielded a dissociation constant (Kd) in [7] of 1300 nM. The IC50 in data set [8] was 1800 nM; in data set [9] it was 2220 nM; in [12], greater than 10000 nM. The APTT in data set [10] is 40.6 s.

With `CC(C)CCC[C@@H](C)[C@H]1CC[C@H]2[C@@H]3CC[C@H]4C[C@@H](O[C@@H]5O[C@H](COS(=O)(=O)[O-])[C@@H](O[C@@H]6O[C@H](COS(=O)(=O)[O-])[C@@H](OS(=O)(=O)[O-])[C@H](OS(=O)(=O)[O-])[C@H]6OS(=O)(=O)[O-])[C@H](OS(=O)(=O)[O-])[C@H]5OS(=O)(=O)[O-])CC[C@]4(C)[C@H]3CC[C@]12C.[Na+].[Na+].[Na+].[Na+].[Na+].[Na+].[Na+]`, the Kd in data set [1] came out at 2000 nM; in data set [2], 870 nM; in data set [7], 1350 nM. The result in data set [3], in data set [4] and in [11] was Active. Moreover, the Time in data set [5] is 25.3 s. Besides, the IC50 in data set [8] came to 5600 nM; in data set [9], 5600 nM; in [12], 6000 nM. Further, in data set [10], the APTT came to 38.8 s.

`CC(C)CCC[C@@H](C)[C@H]1CC[C@H]2[C@@H]3CC[C@H]4C[C@@H](OCc5cn([C@@H]6O[C@H](COS(=O)(=O)[O-])[C@@H](O[C@H]7O[C@H](COS(=O)(=O)[O-])[C@@H](OS(=O)(=O)[O-])[C@H](OS(=O)(=O)[O-])[C@H]7OS(=O)(=O)[O-])[C@H](OS(=O)(=O)[O-])[C@H]6OS(=O)(=O)[O-])nn5)CC[C@]4(C)[C@H]3CC[C@]12C.[Na+].[Na+].[Na+].[Na+].[Na+].[Na+].[Na+]`: the outcome in [3], in [4] and in [11] was Active. Also, the Time in [5] is recorded as 26.7 s. The same compound yielded a Kd in [7] of 1930 nM. Further, the IC50 in data set [8] was 1130 nM; in data set [9], 4170 nM; in data set [12], 4100 nM. Also, in data set [10], the APTT is on record as 40.3 s.

Usually Kd stands for the equilibrium constant for the complex coming apart. A high value points to weaker binding. As usually defined, the Ki is the dissociation constant of the complex between target and ligand, obtained from inhibition or displacement. Broadly, the IC50 is the midpoint of a concentration-inhibition curve. Read a high IC50 as weaker potency in that assay.
